Test results taken from ChEMBL document CHEMBL1143072, “Nitric oxide production inhibitory activity of flavonoids contained in trunk exudates of Dalbergia sissoo” (J Nat Prod, 2008).

How the values were obtained:
J774.1 = experiment: Inhibition of nitric oxide production in LPS induced mouse J774.1 cells; format: functional, cell-based
In short: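 J774.1 cells are grown in DMEM with 10% FCS, penicillin and streptomycin. Adherent cells are plated at 1 × 10^5 cells/well and left 6 h at 37 °C in 5% CO2. Fresh medium with LPS 1 µg/mL and the compound at a range of concentrations is added for 24 h. Nitrite in the supernatant is measured with Griess reagent (10 min, room temperature, A550), with medium blank subtracted. % inhibition is taken against LPS-only wells. L-NMMA is the positive control.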

[1] = Cytotoxicity against LPS induced mouse J774.1 cells by MTT assay; format: cell-based
In short: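 LPS-stimulated J774.1 cells from the NO assay (1 × 10^5 cells/well, 24 h with LPS 1 µg/mL plus compound). After the supernatant is taken off, cells get fresh medium with MTT 2 mg/mL for 3 h at 37 °C in 5% CO2. Formazan is dissolved in DMSO and absorbance is read at 550 nm.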

[2] = Inhibition of NO production in LPS induced mouse J774.1 cells by Griess assay

IC50 (J774.1)	IC50 [2]	Structure (SMILES)	Activity [1]
11.5 µM	–	C=C[C@H](C1=CC(=O)C(OC)=CC1=O)c1ccc(O)cc1	> 100 µM
38.8 µM	–	C=C[C@H](C1=CC(=O)C(OC)=CC1=O)c1ccccc1	–
3.19 µM	–	C=CC(c1ccccc1)C1(O)C(=O)C=C(OC)C(=O)C1O (configuration not stated)	> 100 µM
5.4 µM	–	COc1ccc(C(=O)/C=C/c2ccccc2)c(O)c1	> 25 µM
6.22 µM	–	COC1=CC(O)(C/C=C/c2ccccc2)C(OC)=CC1=O (configuration not stated)	–
39.7 µM	–	C=C[C@H](C1=CC(=O)C=CC1=O)c1ccccc1	–
31.6 µM	–	C=C[C@@H](c1ccccc1)c1cc(O)ccc1O	–
31.6 µM	27.1 µM	CNC(=N)NCCC[C@H](N)C(=O)O [TILARGININE]	–
